Measured values as given in ChEMBL document CHEMBL1649165, “Activity profile in vitro of micafungin against Spanish clinical isolates of common and emerging species of yeasts and molds” (2009).
≈ marks a conversion by molar mass, not a printed value.

Key:
Format in all cases: functional
[1] = test system: [Candida] intermedia; experiment: Antimicrobial activity against Candida intermedia by broth microdilution method; conditions: Sungouiella intermedia
In short: (§1)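 Clinical isolates from human patients, tested by broth microdilution using the AFST-EUCAST reference procedure for fermentative yeasts. The MIC was read per that reference method.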

[2] = test system: Lewia infectoria; experiment: Antimicrobial activity against Alternaria infectoria by broth microdilution method
In short: (§2)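 Clinical mould isolates, tested by broth microdilution using the AFST-EUCAST reference method for filamentous fungi. For echinocandins, the endpoint was the minimum effective concentration: the lowest drug concentration giving aberrant hyphal growth, read with an inverted microscope.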

[3] = test system: Mucor; experiment: Antimicrobial activity against Mucor spp.by broth microdilution method
In short: (§3)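 Filamentous fungus clinical isolates tested by the AFST-EUCAST reference broth microdilution method for moulds. For echinocandins, the endpoint was the minimum effective concentration: the lowest drug concentration giving aberrant hyphal growth, read with an inverted microscope.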

[4] = test system: Kazachstania pintolopesii; experiment: Antimicrobial activity against Candida pintolopesii by broth microdilution method; conditions: Arxiozyma pintolopesii; in short: as §1
[5] = test system: Aspergillus nidulans; experiment: Antimicrobial activity against Aspergillus nidulans by broth microdilution method; in short: as §2
[6] = test system: Exophiala dermatitidis; experiment: Antimicrobial activity against Exophiala dermatitidis by broth microdilution method
[7] = test system: Aspergillus ochraceus; experiment: Antimicrobial activity against Aspergillus ochraceus by broth microdilution method; in short: as §2
[8] = test system: Candida tropicalis; experiment: Antimicrobial activity against Candida tropicalis by broth microdilution method; in short: as §1
[9] = test system: Aspergillus terreus; experiment: Antimicrobial activity against Aspergillus terreus by broth microdilution method; in short: as §2
[10] = test system: Phialemonium curvatum; experiment: Antimicrobial activity against Phialemonium curvatum by broth microdilution method; conditions: Thyridium curvatum; in short: as §3
[11] = test system: Penicillium; experiment: Antimicrobial activity against Penicillium spp. by broth microdilution method; in short: as §3
[12] = test system: Hortaea werneckii; experiment: Antimicrobial activity against Hortaea werneckii by broth microdilution method
[13] = test system: Fusarium proliferatum; experiment: Antimicrobial activity against Fusarium proliferatum by broth microdilution method; in short: as §2
[14] = test system: Rhodotorula glutinis; experiment: Antimicrobial activity against Rhodotorula glutinis by broth microdilution method
In short: (§4)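 Nonfermentative yeast clinical isolates (Rhodotorula, Trichosporon) tested by broth microdilution. The EUCAST yeast recommendations were followed strictly, with one minor modification to improve growth. MIC was read as the endpoint.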

[15] = test system: Fusarium solani; experiment: Antimicrobial activity against Fusarium solani by broth microdilution method; in short: as §3
[16] = test system: Candida orthopsilosis; experiment: Antimicrobial activity against Candida orthopsilosis by broth microdilution method; conditions: Lodderomyces orthopsilosis; in short: as §1
[17] = test system: Scytalidium hyalinum; experiment: Antimicrobial activity against Scytalidium hyalinum by broth microdilution method; conditions: Neoscytalidium hyalinum; in short: as §3
[18] = test system: Clavispora lusitaniae; experiment: Antimicrobial activity against Candida lusitaniae by broth microdilution method; in short: as §1
[19] = test system: Fusarium verticillioides; experiment: Antimicrobial activity against Fusarium verticillioides by broth microdilution method; in short: as §3
[20] = test system: Rhizopus arrhizus; experiment: Antimicrobial activity against Rhizopus oryzae by broth microdilution method; in short: as §3
[21] = test system: Scopulariopsis brevicaulis; experiment: Antimicrobial activity against Scopulariopsis brevicaulis by broth microdilution method; in short: as §3
[22] = test system: Fusarium reticulatum; experiment: Antimicrobial activity against Fusarium reticulatum by broth microdilution method; in short: as §3
[23] = test system: Lecythophora hoffmannii; experiment: Antimicrobial activity against Lecythophora hoffmannii by broth microdilution method; conditions: Coniochaeta hoffmannii; in short: as §3
[24] = test system: Naganishia albida; experiment: Antimicrobial activity against Cryptococcus albidus by broth microdilution method
In short: (§5)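 Clinical isolates of nonfermentative yeasts, tested by broth microdilution following EUCAST recommendations. The only change from that method was a minor modification to improve growth.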

[25] = test system: Meyerozyma guilliermondii; experiment: Antimicrobial activity against Candida guilliermondii by broth microdilution method; in short: as §1
[26] = test system: Fennellia nivea; experiment: Antimicrobial activity against Aspergillus niveus by broth microdilution method; in short: as §2
[27] = test system: Acremonium sp.; experiment: Antimicrobial activity against Acremonium sp.by broth microdilution method; in short: as §2
[28] = test system: Cryptococcus deneoformans; experiment: Antimicrobial activity against Cryptococcus neoformans var. neoformans by broth microdilution method; in short: as §5
[29] = test system: Trichosporon domesticum; experiment: Antimicrobial activity against Trichosporon mycotoxinivorans by broth microdilution method; conditions: Apiotrichum domesticum
In short: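 Spanish human clinical isolates were tested as nonfermentative yeasts by broth microdilution. The method strictly followed the EUCAST recommendations, with a minor modification to improve growth, and the read-out was the MIC.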

[30] = test system: Cunninghamella bertholletiae; experiment: Antimicrobial activity against Cunninghamella bertholletiae by broth microdilution method; in short: as §2
[31] = test system: Coprinellus domesticus; experiment: Antimicrobial activity against Hormographiella verticillata by broth microdilution method; in short: as §3
[32] = test system: Ustilago; experiment: Antimicrobial activity against Ustilago spp by broth microdilution method
[33] = test system: Fusarium equiseti; experiment: Antimicrobial activity against Fusarium equiseti by broth microdilution method; in short: as §2
[34] = test system: Kluyveromyces marxianus; experiment: Antimicrobial activity against Candida kefyr by broth microdilution method; in short: as §1
[35] = test system: Aureobasidium pullulans; experiment: Antimicrobial activity against Aureobasidium pullulans by broth microdilution method
[36] = test system: Scedosporium apiospermum; experiment: Antimicrobial activity against Scedosporium apiospermum by broth microdilution method; in short: as §3
[37] = test system: Trichosporon inkin; experiment: Antimicrobial activity against Trichosporon inkin by broth microdilution method; in short: as §4
[38] = test system: Fusarium oxysporum; experiment: Antimicrobial activity against Fusarium oxysporum by broth microdilution method; in short: as §2
[39] = test system: Rhodotorula mucilaginosa; experiment: Antimicrobial activity against Rhodotorula mucilaginosa by broth microdilution method; in short: as §4
[40] = test system: Diutina rugosa; experiment: Antimicrobial activity against Candida rugosa by broth microdilution method; in short: as §1
[41] = test system: Aspergillus glaucus; experiment: Antimicrobial activity against Aspergillus glaucus by broth microdilution method; in short: as §2
[42] = test system: Aspergillus flavus; experiment: Antimicrobial activity against Aspergillus flavus by broth microdilution method; in short: as §2
[43] = test system: Torulaspora delbrueckii; experiment: Antimicrobial activity against Candida coliculosa by broth microdilution method; in short: as §1
[44] = test system: Aspergillus ustus; experiment: Antimicrobial activity against Aspergillus ustus by broth microdilution method; in short: as §2

Structure (SMILES): C[C@@H](c1ncncc1F)[C@](O)(Cn1cncn1)c1ccc(F)cc1F [VORICONAZOLE]
- MIC50 [1]: 0.12 µg/mL (≈ 0.344 µM)
- MIC90 [1]: > 8 µg/mL
- MIC50 [2]: 2 µg/mL (≈ 5.73 µM)
- MIC90 [2]: > 8 µg/mL
- MIC50 [3]: > 8 µg/mL
- MIC90 [3]: > 8 µg/mL
- MIC50 [4]: 0.12 µg/mL (≈ 0.344 µM)
- MIC90 [4]: > 8 µg/mL
- MIC50 [5]: 0.25 µg/mL (≈ 0.716 µM)
- MIC90 [5]: 1 µg/mL (≈ 2.86 µM)
- MIC50 [6]: 0.06 µg/mL (≈ 0.172 µM)
- MIC90 [6]: > 8 µg/mL
- MIC50 [7]: 0.25 µg/mL (≈ 0.716 µM)
- MIC90 [7]: > 8 µg/mL
- MIC50 [8]: 0.03 µg/mL (≈ 0.0859 µM)
- MIC90 [8]: 0.12 µg/mL (≈ 0.344 µM)
- MIC50 [9]: 1 µg/mL (≈ 2.86 µM)
- MIC90 [9]: 2 µg/mL (≈ 5.73 µM)
- MIC50 [10]: 4 µg/mL (≈ 11.5 µM)
- MIC90 [10]: > 8 µg/mL
- MIC50 [11]: 2 µg/mL (≈ 5.73 µM)
- MIC90 [11]: 8 µg/mL (≈ 22.9 µM)
- MIC50 [12]: 0.06 µg/mL (≈ 0.172 µM)
- MIC90 [12]: > 8 µg/mL
- MIC50 [13]: 8 µg/mL (≈ 22.9 µM)
- MIC90 [13]: 8 µg/mL (≈ 22.9 µM)
- MIC50 [14]: 0.5 µg/mL (≈ 1.43 µM)
- MIC90 [14]: > 8 µg/mL
- MIC50 [15]: > 8 µg/mL
- MIC90 [15]: 4 µg/mL (≈ 11.5 µM)
- MIC50 [16]: 0.12 µg/mL (≈ 0.344 µM)
- MIC90 [16]: > 8 µg/mL
- MIC50 [17]: 0.06 µg/mL (≈ 0.172 µM)
- MIC90 [17]: > 8 µg/mL
- MIC50 [18]: 0.02 µg/mL (≈ 0.0573 µM)
- MIC90 [18]: 0.02 µg/mL (≈ 0.0573 µM)
- MIC50 [19]: 8 µg/mL (≈ 22.9 µM)
- MIC90 [19]: > 8 µg/mL
- MIC50 [20]: > 8 µg/mL
- MIC90 [20]: > 8 µg/mL
- MIC50 [21]: 4 µg/mL (≈ 11.5 µM)
- MIC90 [21]: > 8 µg/mL
- MIC50 [22]: 4 µg/mL (≈ 11.5 µM)
- MIC90 [22]: > 8 µg/mL
- MIC50 [23]: 0.06 µg/mL (≈ 0.172 µM)
- MIC90 [23]: > 8 µg/mL
- MIC50 [24]: 0.5 µg/mL (≈ 1.43 µM)
- MIC90 [24]: > 8 µg/mL
- MIC50 [25]: 0.12 µg/mL (≈ 0.344 µM)
- MIC90 [25]: > 8 µg/mL
- MIC50 [26]: 0.25 µg/mL (≈ 0.716 µM)
- MIC90 [26]: > 8 µg/mL
- MIC50 [27]: 4 µg/mL (≈ 11.5 µM)
- MIC90 [27]: > 8 µg/mL
- MIC50 [28]: 0.12 µg/mL (≈ 0.344 µM)
- MIC90 [28]: 0.5 µg/mL (≈ 1.43 µM)
- MIC50 [29]: 0.5 µg/mL (≈ 1.43 µM)
- MIC90 [29]: > 8 µg/mL
- MIC50 [30]: > 8 µg/mL
- MIC90 [30]: > 8 µg/mL
- MIC50 [31]: 4 µg/mL (≈ 11.5 µM)
- MIC90 [31]: > 8 µg/mL
- MIC50 [32]: 0.5 µg/mL (≈ 1.43 µM)
- MIC90 [32]: > 8 µg/mL
- MIC50 [33]: 4 µg/mL (≈ 11.5 µM)
- MIC90 [33]: > 8 µg/mL
- MIC50 [34]: 0.02 µg/mL (≈ 0.0573 µM)
- MIC90 [34]: 0.02 µg/mL (≈ 0.0573 µM)
- MIC50 [35]: 0.06 µg/mL (≈ 0.172 µM)
- MIC90 [35]: > 8 µg/mL
- MIC50 [36]: 0.5 µg/mL (≈ 1.43 µM)
- MIC90 [36]: 2 µg/mL (≈ 5.73 µM)
- MIC50 [37]: 0.06 µg/mL (≈ 0.172 µM)
- MIC90 [37]: 0.12 µg/mL (≈ 0.344 µM)
- MIC50 [38]: 4 µg/mL (≈ 11.5 µM)
- MIC90 [38]: > 8 µg/mL
- MIC50 [39]: 4 µg/mL (≈ 11.5 µM)
- MIC90 [39]: > 8 µg/mL
- MIC50 [40]: 0.12 µg/mL (≈ 0.344 µM)
- MIC90 [40]: > 8 µg/mL
- MIC50 [41]: 0.25 µg/mL (≈ 0.716 µM)
- MIC90 [41]: > 8 µg/mL
- MIC50 [42]: 1 µg/mL (≈ 2.86 µM)
- MIC90 [42]: 2 µg/mL (≈ 5.73 µM)
- MIC50 [43]: 0.12 µg/mL (≈ 0.344 µM)
- MIC90 [43]: > 8 µg/mL
- MIC50 [44]: 0.25 µg/mL (≈ 0.716 µM)
- MIC90 [44]: > 8 µg/mL
